From ChEMBL document CHEMBL2406954, “Improved flavodoxin inhibitors with potential therapeutic effects against Helicobacter pylori infection” (J Med Chem, 2013)
Converted amounts (≈) assume the structure as drawn. The source made the active and inactive calls. No cut-off for these calls is given here.

Columns and labels:
[1] = Cytotoxicity in human HeLa cells after 24 hrs by XTT assay; type: cell-based
In short: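 HeLa cells, 30,000 per well in DMEM with 10% fetal serum and penicillin/streptomycin. Compound added from DMSO to final 0.1, 0.25, 0.5, 1, 10, 25, 50, 75, 100 µM; DMSO-only controls. 24 h at 37 °C, then medium exchanged for phenol red-free medium, XTT-PMS added, 4 h at 37 °C, absorbance read at 450 and 500 nm. Two experiments, each in triplicate.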

[2] = Binding affinity to Helicobacter pyroli flavodoxin expressed in Escherichia coli by isothermal titration calorimetry analysis; parameters: species or system Helicobacter pylori
In short: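 ITC at 25°C: degassed 20 µM protein titrated with ~500 µM inhibitor, both in 50 mM EPPS pH 9.0, 5% DMSO. Injection heats fitted to a 1:1 binding model for Kd.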

[3] = Therapeutic index, ratio of MCC for human HeLa cells to MIC for Helicobacter pylori; type: cell-based; settings: read-out: TI
Helicobacter pylori [4] = test: Antibacterial activity against Helicobacter pylori after 28 hrs by microdilution method; type: functional
Helicobacter pylori [5] = test: Bactericidal activity against Helicobacter pylori at 2 times MIC; type: functional, organism-based

**Q.** Which MCC at 24 h [1] does the source give for `O=C(Nc1ccc(Cl)cc1Cl)OCCSc1ccc([N+](=O)[O-])c2nonc12` here?
**A.** 1.7 µM

**Q.** For `O=[N+]([O-])C1=Cc2cc(Cl)cc(Cl)c2OC1c1ccc(Br)cc1` (configuration not stated), which Kd [2] is on record?
**A.** 25 µM

**Q.** For `COc1ccc(C(=O)OCCSc2ccc([N+](=O)[O-])c3nonc23)cc1`, which MCC at 24 h [1] is on record?
**A.** 8 µM

**Q.** With `O=[N+]([O-])C1=Cc2cc(Cl)cc(Cl)c2OC1c1ccc(I)cc1` (configuration not stated) as the compound, how does the MCC at 24 h [1] read?
**A.** 10 µM

**Q.** For `O=[N+]([O-])/C=C/c1c(F)c(F)c(F)c(F)c1F`, which Kd [2] is on record?
**A.** 10 µM

**Q.** What about the selectivity ratio [3] of the same compound?
**A.** 0.001

**Q.** And the MCC at 24 h [1]?
**A.** 0.01 µM

**Q.** What about the MIC (Helicobacter pylori [4]) of the same compound?
**A.** 8 µM (≈ 1.91 µg/mL)

**Q.** Which MCC at 24 h [1] does the source give for `O=[N+]([O-])C1=Cc2cc(Cl)cc(Cl)c2OC1c1ccc(F)cc1` (configuration not stated) here?
**A.** 6 µM

**Q.** For `O=[N+]([O-])/C=C/c1cc(C(F)(F)F)ccc1F`, which Kd [2] is on record?
**A.** 4.4 µM

**Q.** What about the selectivity ratio [3] of the same compound?
**A.** 15.1

**Q.** What about the MCC at 24 h [1] of the same compound?
**A.** 8 µM

**Q.** And the MIC (Helicobacter pylori [4])?
**A.** 0.53 µM (≈ 0.125 µg/mL)

**Q.** For `O=[N+]([O-])/C=C/c1ccccc1I`, which Kd [2] is on record?
**A.** 16 µM

**Q.** What about the selectivity ratio [3] of the same compound?
**A.** 0.2

**Q.** And the MCC at 24 h [1]?
**A.** 1 µM

**Q.** What about the MIC (Helicobacter pylori [4]) of the same compound?
**A.** 4.8 µM (≈ 1.32 µg/mL)

**Q.** Which results are given for `O=[N+]([O-])/C=C/c1ccc(F)cc1`?
**A.** Kd [2]: 40 µM; selectivity ratio [3]: 18.9; MCC at 24 h [1]: 20 µM; MIC (Helicobacter pylori [4]): 1.06 µM (≈ 0.177 µg/mL); Activity (Helicobacter pylori [5]): Active

**Q.** With `COc1ccc(CCCSc2ccc([N+](=O)[O-])c3nonc23)cc1` as the compound, how does the MCC at 24 h [1] read?
**A.** 1 µM

**Q.** With `O=[N+]([O-])/C=C/c1cc(Cl)cc(Cl)c1` as the compound, how does the Kd [2] read?
**A.** 0.67 µM

**Q.** What about the selectivity ratio [3] of the same compound?
**A.** 0.8

**Q.** What about the MCC at 24 h [1] of the same compound?
**A.** 2 µM

**Q.** And the MIC (Helicobacter pylori [4])?
**A.** 2.4 µM (≈ 0.523 µg/mL)

**Q.** For `CN(C)c1ccc([N+](=O)[O-])c2nonc12`, which MCC at 24 h [1] is on record?
**A.** 100 µM

**Q.** For `COc1ccc(Sc2ccc([N+](=O)[O-])c3nonc23)cc1`, which Kd [2] is on record?
**A.** 2.6 µM

**Q.** And the selectivity ratio [3]?
**A.** 1.5

**Q.** What about the MCC at 24 h [1] of the same compound?
**A.** 3 µM

**Q.** And the MIC (Helicobacter pylori [4])?
**A.** 2 µM (≈ 0.607 µg/mL)

**Q.** What about the Activity (Helicobacter pylori [5]) of the same compound?
**A.** Active

**Q.** Which Kd [2] does the source give for `O=[N+]([O-])C1=Cc2cc(Cl)ccc2NC1c1ccc(F)cc1` (configuration not stated) here?
**A.** 33 µM

**Q.** Which MCC at 24 h [1] does the source give for `NS(=O)(=O)c1ccc(SCCO)c2nonc12` here?
**A.** 100 µM

**Q.** With `COc1cccc(/C=C(\C)[N+](=O)[O-])c1` as the compound, how does the Kd [2] read?
**A.** 5.5 µM

**Q.** And the selectivity ratio [3]?
**A.** 0.3

**Q.** What about the MCC at 24 h [1] of the same compound?
**A.** 0.7 µM

**Q.** And the MIC (Helicobacter pylori [4])?
**A.** 2.4 µM (≈ 0.464 µg/mL)

**Q.** Which MCC at 24 h [1] does the source give for `Cc1ccc(Sc2ccc([N+](=O)[O-])c3nonc23)cc1` here?
**A.** 1.3 µM

**Q.** What does the source list for `O=[N+]([O-])/C=C/c1ccccc1C(F)(F)F`?
**A.** Kd [2]: 8.8 µM; selectivity ratio [3]: 0.04; MCC at 24 h [1]: 0.1 µM; MIC (Helicobacter pylori [4]): 2.4 µM (≈ 0.521 µg/mL)

**Q.** Which MCC at 24 h [1] does the source give for `CSc1ccc(C2Oc3ccccc3C=C2[N+](=O)[O-])cc1` (configuration not stated) here?
**A.** 1 µM

**Q.** With `COc1ccc(C2(C)SCc3cc(C)c(C)cc3CS2)cc1` as the compound, how does the MCC at 24 h [1] read?
**A.** 100 µM

**Q.** For `O=[N+]([O-])C1=Cc2cc(Cl)ccc2OC1c1ccc(F)cc1` (configuration not stated), which MCC at 24 h [1] is on record?
**A.** 6 µM

**Q.** With `O=C(Nc1ccccc1)OCCSc1ccc([N+](=O)[O-])c2nonc12` as the compound, how does the MCC at 24 h [1] read?
**A.** 2.2 µM

**Q.** Which MCC at 24 h [1] does the source give for `COc1ccc(CSc2ccc([N+](=O)[O-])c3nonc23)cc1` here?
**A.** 1.7 µM

**Q.** Which Kd [2] does the source give for `O=[N+]([O-])/C=C/c1cc(C(F)(F)F)cc(C(F)(F)F)c1` here?
**A.** 3.5 µM

**Q.** And the selectivity ratio [3]?
**A.** 1.5

**Q.** And the MCC at 24 h [1]?
**A.** 3.5 µM

**Q.** And the MIC (Helicobacter pylori [4])?
**A.** 2.4 µM (≈ 0.684 µg/mL)

**Q.** For `O=[N+]([O-])C1=Cc2c(ccc3ccccc23)OC1c1ccc(F)cc1` (configuration not stated), which Kd [2] is on record?
**A.** 0.78 µM

**Q.** What about the selectivity ratio [3] of the same compound?
**A.** 8.3

**Q.** And the MCC at 24 h [1]?
**A.** 10 µM

**Q.** And the MIC (Helicobacter pylori [4])?
**A.** 1.2 µM (≈ 0.386 µg/mL)

**Q.** And the Activity (Helicobacter pylori [5])?
**A.** Active

**Q.** Which MCC at 24 h [1] does the source give for `COC(=O)C1=C(c2ccccc2Cl)Oc2ccc([N+](=O)[O-])cc2C1` here?
**A.** 70 µM

**Q.** Which Kd [2] does the source give for `O=[N+]([O-])/C=C/c1cc(Cl)cc(Br)c1` here?
**A.** 10 µM

**Q.** What about the MCC at 24 h [1] of the same compound?
**A.** 2.7 µM

**Q.** With `COc1ccc(CSc2ccc(S(N)(=O)=O)c3nonc23)cc1` as the compound, how does the MCC at 24 h [1] read?
**A.** 12 µM

**Q.** For `O=[N+]([O-])/C=C/c1c(F)cc(Cl)cc1F`, which Kd [2] is on record?
**A.** 7.4 µM

**Q.** What about the selectivity ratio [3] of the same compound?
**A.** 37.7

**Q.** What about the MCC at 24 h [1] of the same compound?
**A.** 20 µM

**Q.** And the MIC (Helicobacter pylori [4])?
**A.** 0.53 µM (≈ 0.116 µg/mL)

**Q.** And the Activity (Helicobacter pylori [5])?
**A.** Active

**Q.** With `COc1ccc(CSc2ccc(N)c3nonc23)cc1` as the compound, how does the MCC at 24 h [1] read?
**A.** 100 µM

**Q.** Which results are given for `O=[N+]([O-])/C=C/c1cccc(C(F)(F)F)c1`?
**A.** Kd [2]: 7.9 µM; selectivity ratio [3]: 8.4; MCC at 24 h [1]: 40 µM; MIC (Helicobacter pylori [4]): 4.75 µM (≈ 1.03 µg/mL); Activity (Helicobacter pylori [5]): Active

**Q.** With `O=[N+]([O-])/C=C/c1ccc(I)cc1` as the compound, how does the Kd [2] read?
**A.** 6.6 µM

**Q.** What about the selectivity ratio [3] of the same compound?
**A.** 9.4

**Q.** And the MCC at 24 h [1]?
**A.** 10 µM

**Q.** What about the MIC (Helicobacter pylori [4]) of the same compound?
**A.** 1.06 µM (≈ 0.292 µg/mL)

**Q.** What about the Activity (Helicobacter pylori [5]) of the same compound?
**A.** Active

**Q.** With `O=[N+]([O-])C1=Cc2cc(Cl)ccc2OC1c1ccc(Cl)cc1` (configuration not stated) as the compound, how does the MCC at 24 h [1] read?
**A.** 6 µM

**Q.** With `Brc1cccc2nsnc12` as the compound, how does the MCC at 24 h [1] read?
**A.** 100 µM

**Q.** Which MCC at 24 h [1] does the source give for `O=C(O)/C=C/c1cc(C(F)(F)F)cc(C(F)(F)F)c1` here?
**A.** 100 µM

**Q.** For `CCOC(=O)C1=Cc2cc(Cl)cc(Cl)c2OC1c1ccc(F)cc1` (configuration not stated), which MCC at 24 h [1] is on record?
**A.** 12 µM

**Q.** Which MCC at 24 h [1] does the source give for `O=C(OCCSc1ccc([N+](=O)[O-])c2nonc12)c1ccc(Cl)cc1Cl` here?
**A.** 4 µM

**Q.** Which Kd [2] does the source give for `O=[N+]([O-])/C=C/c1ccc(F)cc1Br` here?
**A.** 19 µM

**Q.** And the selectivity ratio [3]?
**A.** 2.1

**Q.** What about the MCC at 24 h [1] of the same compound?
**A.** 10 µM

**Q.** And the MIC (Helicobacter pylori [4])?
**A.** 4.8 µM (≈ 1.18 µg/mL)

**Q.** Which Kd [2] does the source give for `O=[N+]([O-])/C=C/c1ccc(Br)cc1` here?
**A.** 4.1 µM

**Q.** What about the selectivity ratio [3] of the same compound?
**A.** 15.1

**Q.** What about the MCC at 24 h [1] of the same compound?
**A.** 8 µM

**Q.** And the MIC (Helicobacter pylori [4])?
**A.** 0.53 µM (≈ 0.121 µg/mL)

**Q.** And the Activity (Helicobacter pylori [5])?
**A.** Active

**Q.** What does the source list for `O=[N+]([O-])/C=C/c1ccc(Cl)c(C(F)(F)F)c1`?
**A.** Kd [2]: 2.8 µM; selectivity ratio [3]: 4.7; MCC at 24 h [1]: 5 µM; MIC (Helicobacter pylori [4]): 1.06 µM (≈ 0.267 µg/mL)

**Q.** With `COC(=O)/C=C/c1cc(C(F)(F)F)cc(C(F)(F)F)c1` as the compound, how does the MCC at 24 h [1] read?
**A.** 100 µM
